Measurements taken from ChEMBL document CHEMBL1143805, “Synthesis and antimicrobial activities of some novel 1,2,4-triazolo[3,4-b]-1,3,4-thiadiazoles and 1,2,4-triazolo[3,4-b]-1,3,4-thiadiazines carrying thioalkyl and sulphonyl phenoxy moieties” (2007).
Values after ≈ are worked out from the molar mass of the structure shown.

tested on: Talaromyces marneffei; test: Antifungal activity against Penicillium marneffei; type: functional; conditions: not given
In short: (§1)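 Agar-well diffusion on Sabouraud agar at pH 5.7. Plates were lawned with a saline spore suspension (one loopful in 3 ml), decanted and dried 1 h at 37 °C. Compounds in DMSO went into punched wells, with a DMSO solvent control. Plates were run in triplicate and kept at 37 °C for 3-4 days, with inhibition-zone diameter as read-out.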

SMILES | inhibition zone (IZ)
CCSc1ccc(OCc2nnc3sc(-c4ccc(C)cc4)nn23)cc1 | 16 mm
CCSc1ccc(OCc2nnc3sc(-c4ccccc4)nn23)cc1 | 16 mm
CCSc1ccc(OCc2nnc3n2N=C(c2ccc(O)c(C(N)=O)c2)CS3)cc1 | 16 mm
CS(=O)(=O)c1ccc(OCc2nnc3n2N=C(c2ccc(Cl)cc2Cl)CS3)cc1 | <10 mm

same assay, conditions: Talaromyces marneffei

MIC | SMILES
6.25 µg/mL (≈ 16.3 µM) | CCSc1ccc(OCc2nnc3sc(-c4ccc(C)cc4)nn23)cc1
6.25 µg/mL (≈ 17 µM) | CCSc1ccc(OCc2nnc3sc(-c4ccccc4)nn23)cc1
6.25 µg/mL (≈ 14.2 µM) | CCSc1ccc(OCc2nnc3n2N=C(c2ccc(O)c(C(N)=O)c2)CS3)cc1
25 µg/mL (≈ 53.3 µM) | CS(=O)(=O)c1ccc(OCc2nnc3n2N=C(c2ccc(Cl)cc2Cl)CS3)cc1

tested on: Aspergillus fumigatus; test: Antifungal activity against Aspergillus fumigatus NCIM 902; type: functional; conditions: not given

SMILES | inhibition zone (IZ)
CCSc1ccc(OCc2nnc3sc(-c4ccc(C)cc4)nn23)cc1 | <10 mm
CCSc1ccc(OCc2nnc3sc(-c4ccccc4)nn23)cc1 | 16 mm
CCSc1ccc(OCc2nnc3n2N=C(c2ccc(O)c(C(N)=O)c2)CS3)cc1 | 16 mm
CS(=O)(=O)c1ccc(OCc2nnc3n2N=C(c2ccc(Cl)cc2Cl)CS3)cc1 | 11 mm

same assay, conditions: Aspergillus fumigatus, NCIM 902

MIC | SMILES
25 µg/mL (≈ 65.4 µM) | CCSc1ccc(OCc2nnc3sc(-c4ccc(C)cc4)nn23)cc1
6.25 µg/mL (≈ 17 µM) | CCSc1ccc(OCc2nnc3sc(-c4ccccc4)nn23)cc1
6.25 µg/mL (≈ 14.2 µM) | CCSc1ccc(OCc2nnc3n2N=C(c2ccc(O)c(C(N)=O)c2)CS3)cc1
12.5 µg/mL (≈ 26.6 µM) | CS(=O)(=O)c1ccc(OCc2nnc3n2N=C(c2ccc(Cl)cc2Cl)CS3)cc1

tested on: Staphylococcus aureus; test: Antibacterial activity against Staphylococcus aureus ATCC 25923; type: functional; conditions: not given
In short: (§2)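 MIC by serial dilution in Mueller-Hinton broth tubes, pH adjusted to 5.0 with phosphate buffer. A standardized bacterial suspension was inoculated and incubated 16-18 h at 37 °C, and MIC was read as the lowest concentration with no visible growth. Zones were also measured in agar wells on seeded plates, with compounds in DMSO and a DMSO control, triplicate plates, 37 °C for 3-4 days.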

SMILES | inhibition zone (IZ)
CCSc1ccc(OCc2nnc3sc(-c4ccc(C)cc4)nn23)cc1 | 16 mm
CCSc1ccc(OCc2nnc3sc(-c4ccccc4)nn23)cc1 | 16 mm
CCSc1ccc(OCc2nnc3n2N=C(c2ccc(O)c(C(N)=O)c2)CS3)cc1 | 16 mm
CS(=O)(=O)c1ccc(OCc2nnc3n2N=C(c2ccc(Cl)cc2Cl)CS3)cc1 | 11 mm
O=C(O)c1cn(C2CC2)c2cc(N3CCNCC3)c(F)cc2c1=O [CIPROFLOXACIN] | 22 mm

same assay, conditions: Staphylococcus aureus, ATCC 25923

SMILES | MIC
CS(=O)(=O)c1ccc(OCc2nnc3n2N=C(c2ccc(Cl)cc2Cl)CS3)cc1 | 12.5 µg/mL (≈ 26.6 µM)
O=C(O)c1cn(C2CC2)c2cc(N3CCNCC3)c(F)cc2c1=O [CIPROFLOXACIN] | 1.56 µg/mL (≈ 4.71 µM)

The remaining lines, values ahead:

MIC | SMILES
6.25 µg/mL (≈ 16.3 µM) | CCSc1ccc(OCc2nnc3sc(-c4ccc(C)cc4)nn23)cc1
6.25 µg/mL (≈ 17 µM) | CCSc1ccc(OCc2nnc3sc(-c4ccccc4)nn23)cc1
6.25 µg/mL (≈ 14.2 µM) | CCSc1ccc(OCc2nnc3n2N=C(c2ccc(O)c(C(N)=O)c2)CS3)cc1

tested on: Aspergillus flavus; test: Antifungal activity against Aspergillus flavus NCIM 524; type: functional; conditions: not given; in short: as §1

SMILES | inhibition zone (IZ)
CCSc1ccc(OCc2nnc3sc(-c4ccc(C)cc4)nn23)cc1 | <10 mm
CCSc1ccc(OCc2nnc3sc(-c4ccccc4)nn23)cc1 | 16 mm
CCSc1ccc(OCc2nnc3n2N=C(c2ccc(O)c(C(N)=O)c2)CS3)cc1 | 16 mm
CS(=O)(=O)c1ccc(OCc2nnc3n2N=C(c2ccc(Cl)cc2Cl)CS3)cc1 | 11 mm

same assay, conditions: Aspergillus flavus, NCIM 524

MIC | SMILES
25 µg/mL (≈ 65.4 µM) | CCSc1ccc(OCc2nnc3sc(-c4ccc(C)cc4)nn23)cc1
6.25 µg/mL (≈ 17 µM) | CCSc1ccc(OCc2nnc3sc(-c4ccccc4)nn23)cc1
6.25 µg/mL (≈ 14.2 µM) | CCSc1ccc(OCc2nnc3n2N=C(c2ccc(O)c(C(N)=O)c2)CS3)cc1
12.5 µg/mL (≈ 26.6 µM) | CS(=O)(=O)c1ccc(OCc2nnc3n2N=C(c2ccc(Cl)cc2Cl)CS3)cc1

tested on: Klebsiella pneumoniae; test: Antibacterial activity against Klebsiella pneumoniae; type: functional; conditions: not given; in short: as §2

SMILES | inhibition zone (IZ)
CCSc1ccc(OCc2nnc3sc(-c4ccc(C)cc4)nn23)cc1 | 16 mm
CCSc1ccc(OCc2nnc3sc(-c4ccccc4)nn23)cc1 | 16 mm
CCSc1ccc(OCc2nnc3n2N=C(c2ccc(O)c(C(N)=O)c2)CS3)cc1 | 16 mm
CS(=O)(=O)c1ccc(OCc2nnc3n2N=C(c2ccc(Cl)cc2Cl)CS3)cc1 | 11 mm
O=C(O)c1cn(C2CC2)c2cc(N3CCNCC3)c(F)cc2c1=O [CIPROFLOXACIN] | 23 mm

same assay, conditions: Klebsiella pneumoniae

SMILES | MIC
CS(=O)(=O)c1ccc(OCc2nnc3n2N=C(c2ccc(Cl)cc2Cl)CS3)cc1 | 12.5 µg/mL (≈ 26.6 µM)
O=C(O)c1cn(C2CC2)c2cc(N3CCNCC3)c(F)cc2c1=O [CIPROFLOXACIN] | 6.25 µg/mL (≈ 18.9 µM)

More lines, now with the values ahead:

MIC | SMILES
6.25 µg/mL (≈ 16.3 µM) | CCSc1ccc(OCc2nnc3sc(-c4ccc(C)cc4)nn23)cc1
6.25 µg/mL (≈ 17 µM) | CCSc1ccc(OCc2nnc3sc(-c4ccccc4)nn23)cc1
6.25 µg/mL (≈ 14.2 µM) | CCSc1ccc(OCc2nnc3n2N=C(c2ccc(O)c(C(N)=O)c2)CS3)cc1

tested on: Escherichia coli; test: Antibacterial activity against Escherichia coli ATCC 25922; type: functional; conditions: not given; in short: as §2

SMILES | inhibition zone (IZ)
CCSc1ccc(OCc2nnc3sc(-c4ccc(C)cc4)nn23)cc1 | 16 mm
CCSc1ccc(OCc2nnc3sc(-c4ccccc4)nn23)cc1 | 16 mm
CCSc1ccc(OCc2nnc3n2N=C(c2ccc(O)c(C(N)=O)c2)CS3)cc1 | 16 mm
CS(=O)(=O)c1ccc(OCc2nnc3n2N=C(c2ccc(Cl)cc2Cl)CS3)cc1 | 11 mm
O=C(O)c1cn(C2CC2)c2cc(N3CCNCC3)c(F)cc2c1=O [CIPROFLOXACIN] | 30 mm

same assay, conditions: Escherichia coli, ATCC 25922

MIC | SMILES
6.25 µg/mL (≈ 16.3 µM) | CCSc1ccc(OCc2nnc3sc(-c4ccc(C)cc4)nn23)cc1
6.25 µg/mL (≈ 17 µM) | CCSc1ccc(OCc2nnc3sc(-c4ccccc4)nn23)cc1
6.25 µg/mL (≈ 14.2 µM) | CCSc1ccc(OCc2nnc3n2N=C(c2ccc(O)c(C(N)=O)c2)CS3)cc1
12.5 µg/mL (≈ 26.6 µM) | CS(=O)(=O)c1ccc(OCc2nnc3n2N=C(c2ccc(Cl)cc2Cl)CS3)cc1

tested on: Pseudomonas aeruginosa; test: Antibacterial activity against Pseudomonas aeruginosa ATCC 27853; type: functional; conditions: not given; in short: as §2

SMILES | inhibition zone (IZ)
CCSc1ccc(OCc2nnc3sc(-c4ccc(C)cc4)nn23)cc1 | 16 mm
CCSc1ccc(OCc2nnc3sc(-c4ccccc4)nn23)cc1 | 16 mm
CCSc1ccc(OCc2nnc3n2N=C(c2ccc(O)c(C(N)=O)c2)CS3)cc1 | 16 mm
CS(=O)(=O)c1ccc(OCc2nnc3n2N=C(c2ccc(Cl)cc2Cl)CS3)cc1 | 11 mm
O=C(O)c1cn(C2CC2)c2cc(N3CCNCC3)c(F)cc2c1=O [CIPROFLOXACIN] | 25 mm

same assay, conditions: Pseudomonas aeruginosa, ATCC 27853

MIC | SMILES
6.25 µg/mL (≈ 16.3 µM) | CCSc1ccc(OCc2nnc3sc(-c4ccc(C)cc4)nn23)cc1
6.25 µg/mL (≈ 17 µM) | CCSc1ccc(OCc2nnc3sc(-c4ccccc4)nn23)cc1
6.25 µg/mL (≈ 14.2 µM) | CCSc1ccc(OCc2nnc3n2N=C(c2ccc(O)c(C(N)=O)c2)CS3)cc1
12.5 µg/mL (≈ 26.6 µM) | CS(=O)(=O)c1ccc(OCc2nnc3n2N=C(c2ccc(Cl)cc2Cl)CS3)cc1

tested on: Trichophyton benhamiae; test: Antifungal activity against Trichophyton mentagrophytes; type: functional, Arthroderma benhamiae; conditions: not given; in short: as §1

SMILES | inhibition zone (IZ)
CCSc1ccc(OCc2nnc3sc(-c4ccc(C)cc4)nn23)cc1 | <10 mm
CCSc1ccc(OCc2nnc3sc(-c4ccccc4)nn23)cc1 | 16 mm
CCSc1ccc(OCc2nnc3n2N=C(c2ccc(O)c(C(N)=O)c2)CS3)cc1 | 16 mm
CS(=O)(=O)c1ccc(OCc2nnc3n2N=C(c2ccc(Cl)cc2Cl)CS3)cc1 | 11 mm

same assay, conditions: Trichophyton benhamiae

MIC | SMILES
25 µg/mL (≈ 65.4 µM) | CCSc1ccc(OCc2nnc3sc(-c4ccc(C)cc4)nn23)cc1
6.25 µg/mL (≈ 17 µM) | CCSc1ccc(OCc2nnc3sc(-c4ccccc4)nn23)cc1
6.25 µg/mL (≈ 14.2 µM) | CCSc1ccc(OCc2nnc3n2N=C(c2ccc(O)c(C(N)=O)c2)CS3)cc1
12.5 µg/mL (≈ 26.6 µM) | CS(=O)(=O)c1ccc(OCc2nnc3n2N=C(c2ccc(Cl)cc2Cl)CS3)cc1
